Nine compounds from ChEMBL document CHEMBL1765068, “Role of the side chain stereochemistry in the α-glucosidase inhibitory activity of kotalanol, a potent natural α-glucosidase inhibitor” (Bioorg Med Chem, 2011) can be followed below.

For assay [1], the target named is T1, Sucrase-isomaltase, intestinal (Rattus norvegicus, UniProt P23739). Nature of the assay: Inhibition of rat small intestinal sucrase after 30 mins. The method in brief:
(§1)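 Enzyme source was rat small-intestinal brush-border membrane vesicles suspended in 0.1 M maleate buffer, pH 6.0. Substrate solutions were maltose 74 mM (maltase), sucrose 74 mM (sucrase) and isomaltose 7.4 mM (isomaltase). Glucose was measured by glucose oxidase. IC50 was read graphically from % inhibition versus log concentration.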

For assay [2], the target named is T1, Sucrase-isomaltase, intestinal. Nature of the assay: Inhibition of rat small intestinal isomaltase after 30 mins. The gist of the method: as §1
For assay [3], the target named is Sucrase-isomaltase, intestinal (Rattus norvegicus) (UniProt P23739). The note with it: 100 ug/ml.
Sucrase-isomaltase, intestinal (Rattus norvegicus), sequence (P23739 1-1013 limits assumed): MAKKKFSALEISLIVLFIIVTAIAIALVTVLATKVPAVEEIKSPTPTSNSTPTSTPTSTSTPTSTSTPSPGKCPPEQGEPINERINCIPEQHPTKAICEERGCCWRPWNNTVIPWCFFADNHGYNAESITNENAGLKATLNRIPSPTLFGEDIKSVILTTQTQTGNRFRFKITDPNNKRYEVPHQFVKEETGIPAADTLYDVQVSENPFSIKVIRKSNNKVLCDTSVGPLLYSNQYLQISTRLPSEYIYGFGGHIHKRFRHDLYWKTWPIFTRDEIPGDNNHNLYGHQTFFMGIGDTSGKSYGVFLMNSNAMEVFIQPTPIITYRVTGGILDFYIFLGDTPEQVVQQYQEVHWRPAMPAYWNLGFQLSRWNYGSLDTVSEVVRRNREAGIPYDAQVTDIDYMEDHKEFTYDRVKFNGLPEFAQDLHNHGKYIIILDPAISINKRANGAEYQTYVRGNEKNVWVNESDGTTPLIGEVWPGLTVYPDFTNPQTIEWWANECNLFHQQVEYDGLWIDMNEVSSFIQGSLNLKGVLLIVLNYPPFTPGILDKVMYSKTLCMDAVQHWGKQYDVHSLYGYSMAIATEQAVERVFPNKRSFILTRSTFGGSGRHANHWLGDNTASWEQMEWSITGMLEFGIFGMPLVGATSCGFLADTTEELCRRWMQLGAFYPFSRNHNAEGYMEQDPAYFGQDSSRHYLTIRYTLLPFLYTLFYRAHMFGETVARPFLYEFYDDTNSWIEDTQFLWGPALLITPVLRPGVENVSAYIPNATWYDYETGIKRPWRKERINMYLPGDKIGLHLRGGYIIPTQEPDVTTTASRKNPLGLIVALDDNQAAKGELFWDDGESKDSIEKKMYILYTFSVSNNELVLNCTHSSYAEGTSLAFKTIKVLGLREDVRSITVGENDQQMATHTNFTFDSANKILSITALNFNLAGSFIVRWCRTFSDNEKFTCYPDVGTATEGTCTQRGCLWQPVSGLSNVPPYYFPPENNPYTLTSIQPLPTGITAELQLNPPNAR
Sucrase-isomaltase, intestinal (Rattus norvegicus), sequence (P23739 1014-1841 limits assumed): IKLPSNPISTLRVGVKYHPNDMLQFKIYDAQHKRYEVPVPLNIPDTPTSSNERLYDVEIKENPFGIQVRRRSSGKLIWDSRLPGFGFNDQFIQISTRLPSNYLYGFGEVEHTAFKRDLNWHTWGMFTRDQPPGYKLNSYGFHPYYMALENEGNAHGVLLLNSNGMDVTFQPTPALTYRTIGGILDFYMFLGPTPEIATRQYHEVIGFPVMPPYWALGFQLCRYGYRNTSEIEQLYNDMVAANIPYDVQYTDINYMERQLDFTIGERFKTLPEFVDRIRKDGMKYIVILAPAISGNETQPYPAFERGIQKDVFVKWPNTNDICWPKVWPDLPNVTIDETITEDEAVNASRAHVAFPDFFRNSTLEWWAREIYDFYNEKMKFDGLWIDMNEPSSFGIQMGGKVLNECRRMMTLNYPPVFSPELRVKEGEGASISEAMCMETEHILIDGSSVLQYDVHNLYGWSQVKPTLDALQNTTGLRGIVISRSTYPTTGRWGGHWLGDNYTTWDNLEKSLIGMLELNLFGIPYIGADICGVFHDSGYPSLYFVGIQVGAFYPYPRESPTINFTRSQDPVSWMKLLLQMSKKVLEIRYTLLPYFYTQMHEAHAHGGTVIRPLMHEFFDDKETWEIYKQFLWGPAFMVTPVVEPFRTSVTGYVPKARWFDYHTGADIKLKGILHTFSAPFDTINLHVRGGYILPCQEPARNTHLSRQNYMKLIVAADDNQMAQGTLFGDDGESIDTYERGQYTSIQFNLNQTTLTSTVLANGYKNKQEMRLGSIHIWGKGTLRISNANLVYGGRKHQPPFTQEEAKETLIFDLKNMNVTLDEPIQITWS
The target in assay [4] is Lysosomal alpha-glucosidase (Rattus norvegicus) (UniProt Q6P7A9). The note with it: 100 ug/ml.
Lysosomal alpha-glucosidase (Rattus norvegicus), sequence (Q6P7A9 whole entry): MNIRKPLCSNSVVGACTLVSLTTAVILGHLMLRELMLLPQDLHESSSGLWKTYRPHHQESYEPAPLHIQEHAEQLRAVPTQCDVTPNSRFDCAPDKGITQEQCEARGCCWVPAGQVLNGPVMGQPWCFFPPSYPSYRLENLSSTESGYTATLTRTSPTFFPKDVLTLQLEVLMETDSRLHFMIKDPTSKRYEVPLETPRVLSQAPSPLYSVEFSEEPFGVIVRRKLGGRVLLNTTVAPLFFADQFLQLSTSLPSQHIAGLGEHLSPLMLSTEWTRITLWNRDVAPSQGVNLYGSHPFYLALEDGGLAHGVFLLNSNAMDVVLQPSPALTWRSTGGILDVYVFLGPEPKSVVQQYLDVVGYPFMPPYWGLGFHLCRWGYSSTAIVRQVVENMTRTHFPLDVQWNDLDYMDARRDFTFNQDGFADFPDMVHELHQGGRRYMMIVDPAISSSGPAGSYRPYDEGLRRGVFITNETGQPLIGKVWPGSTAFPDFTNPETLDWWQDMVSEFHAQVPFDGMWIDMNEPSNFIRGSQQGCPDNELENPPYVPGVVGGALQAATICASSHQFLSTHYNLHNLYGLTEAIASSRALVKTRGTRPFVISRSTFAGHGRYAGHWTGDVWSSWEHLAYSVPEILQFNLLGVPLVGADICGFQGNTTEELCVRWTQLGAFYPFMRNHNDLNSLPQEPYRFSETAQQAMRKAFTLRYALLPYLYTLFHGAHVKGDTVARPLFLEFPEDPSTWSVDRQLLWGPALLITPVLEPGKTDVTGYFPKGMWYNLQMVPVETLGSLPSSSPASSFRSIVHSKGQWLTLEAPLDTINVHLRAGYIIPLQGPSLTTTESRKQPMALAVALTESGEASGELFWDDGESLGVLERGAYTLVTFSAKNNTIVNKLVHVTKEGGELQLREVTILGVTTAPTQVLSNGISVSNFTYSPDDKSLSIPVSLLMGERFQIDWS
Assay [5] is described as follows: Inhibition of rat small intestinal maltase after 30 mins.

What is called IC50 is the concentration that inhibits the measured activity by half. A low value points to greater potency in that assay. As usually defined, the inhibition is the relative decrease from the control value, in per cent. A lower inhibition goes with little suppression.

T1 sequence (P23739 1-1013 limits assumed): as the sequence (P23739 1-1013 limits assumed) above
T1 sequence (P23739 1014-1841 limits assumed): as the sequence (P23739 1014-1841 limits assumed) above

On to `O=S(=O)([O-])O[C@H]([C@@H](O)[C@H](O)[C@H](O)CO)[C@H](O)C[S+]1C[C@@H](O)[C@H](O)[C@H]1CO` (stereo not given in full), for which the results for the 50% inhibitory concentration (IC50) in assay [1] and in assay [2] were over 236 µM and 9 µM, respectively. In addition, the inhibition in assay [3] came to 34%; in assay [4], 45%.

On to `O=S(=O)([O-])OC[C@H](O)C[S@+]1C[C@@H](O)[C@H](O)[C@H]1CO` [SALAPRINOL], for which the figures for the half-inhibitory concentration (IC50) in assay [1] and in assay [2] were 0.29 µM and 2.6 µM, respectively.

For `O=S(=O)([O-])O[C@@H]([C@H](O)[C@@H](O)CO)[C@H](O)C[S@+]1C[C@@H](O)[C@H](O)[C@H]1CO` [PONKORANOL], the IC50 in assay [1] is over 100 µM.

For the compound `O=S(=O)([O-])O[C@H]([C@@H](O)[C@H](O)[C@@H](O)CO)[C@H](O)C[S+]1C[C@@H](O)[C@H](O)[C@H]1CO` (stereo not given in full), the half-inhibitory concentration (IC50) is over 236 µM in assay [1] and 8.5 µM in assay [2]. The inhibition in assay [3] was 28%; in assay [4], 32%.

In assay [1], `OCC(CO)N[C@H]1C[C@](O)(CO)[C@@H](O)[C@H](O)[C@H]1O` [VOGLIBOSE] registered an IC50 of 1.2 µM.

As to `O=S(=O)([O-])O[C@@H](CO)[C@H](O)C[S@+]1C[C@@H](O)[C@H](O)[C@H]1CO` [SALACINOL], half-maximal inhibition in assay [5] (IC50) required 5.2 µM.

Regarding `O=S(=O)([O-])O[C@@H]([C@H](O)[C@H](O)[C@@H](O)CO)[C@H](O)C[S+]1C[C@@H](O)[C@H](O)[C@H]1CO` (stereo not given in full) [KOTALANOL], the IC50 in assay [5] stood at 7.2 µM.

For `O=S(=O)([O-])O[C@H]([C@@H](O)[C@@H](O)[C@@H](O)CO)[C@H](O)C[S+]1C[C@@H](O)[C@H](O)[C@H]1CO` (stereo not given in full), the IC50 in assay [1] stood at 23 µM; in assay [2], 25 µM.

`O=S(=O)([O-])O[C@H]([C@@H](O)[C@@H](O)[C@H](O)CO)[C@H](O)C[S+]1C[C@@H](O)[C@H](O)[C@H]1CO` (stereo not given in full): the IC50 is over 236 µM in assay [1] and 16 µM in assay [2]. The inhibition in assay [3] worked out at 8%; in assay [4], 25%.
